# Results gathered from unrelated publications.
# Compare with care: the assays were run in different laboratories.
# Target: Muscarinic acetylcholine receptor M2 (CHRM2, Homo sapiens, UniProt P08172)
# Tested at: 10 µM
# Sequence (P08172 1-466, as in one of the studies): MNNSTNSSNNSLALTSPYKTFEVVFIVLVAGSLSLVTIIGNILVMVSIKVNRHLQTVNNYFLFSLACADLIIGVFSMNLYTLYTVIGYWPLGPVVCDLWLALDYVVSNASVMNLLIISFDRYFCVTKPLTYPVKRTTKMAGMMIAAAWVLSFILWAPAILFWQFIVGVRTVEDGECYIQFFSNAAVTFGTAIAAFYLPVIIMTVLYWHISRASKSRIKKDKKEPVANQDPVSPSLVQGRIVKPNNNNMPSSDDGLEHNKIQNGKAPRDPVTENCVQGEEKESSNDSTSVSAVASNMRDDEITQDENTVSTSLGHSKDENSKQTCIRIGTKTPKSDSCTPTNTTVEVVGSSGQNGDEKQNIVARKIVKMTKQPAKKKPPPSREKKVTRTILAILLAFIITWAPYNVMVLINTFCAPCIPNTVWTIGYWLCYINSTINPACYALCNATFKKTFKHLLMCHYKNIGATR
Compound,assay,quantity,value
Nc1ncc(-c2nc(N3CCOCC3)nc(N3CCOCC3)n2)c(C(F)F)n1,"cell-free assay, radioligand",remaining signal,117%
CN1CC[C@]2(C)c3cc(OC(=O)Nc4ccccc4)ccc3N(C)[C@H]12,"ligand displacement, radioligand",inhibition,0%
CC(C)N1CCC[C@H]1CNC(=O)c1cn(C2CCCC2)c(=O)c2c1c1ccccc1n2C,"ligand displacement, radioligand",inhibition,1%
Cc1c(N2CCNCC2)nc2ccc(Br)cc2c1C(=O)NC[C@H](CCC(=O)O)c1ccccc1Cl,ligand displacement,inhibition,13.8%
c1ccc(C(NCCNC(c2ccccc2)c2ccccc2)c2ccccc2)cc1,cell-free assay,inhibition,45%
Clc1ccc2c(C3CCN(CCc4c[nH]c5ccccc45)CC3)c[nH]c2c1,"ligand displacement, radioligand",inhibition,15%
CCN(CC)CCCC[C@H](NC(=O)[C@H](CC(C)C)NC(=O)[C@H](C)NC(=O)[C@H](Cc1ccccc1)NC(=O)c1ccc(C(C)(C)C)cc1)C(=O)N[C@@H](CO)C(=O)OC,"ligand displacement, radioligand",inhibition,-6%
C[C@H](C(=O)N[C@H]1COc2ccccc2[C@@H]1S(C)(=O)=O)c1ccc(F)cc1,cell-free assay,inhibition,5%
Cn1cncc1[C@@](O)(COc1ccc(C#N)cc1-c1ccc(OC(F)(F)F)cc1)c1ccc(C#N)cc1,ligand displacement,inhibition,-11.9%
COCc1c(-c2cc3cc(C)cc(OC)c3s2)c2c(N)ncnn2c1CN1CCNC(=O)C1,"ligand displacement, radioligand",inhibition,-1%
